# Activity calls are given as the source filed them.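 Rule for the calls, unless noted: active = visually confirmed hit in the image check and inhibition above 20%; inconclusive = visually confirmed hit but inhibition not above 20%; inactive = no visual hit in the image check.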
# Legend:
# [1] = inhibitors of TNFa-induced NFkB p65 translocation, primary screen, imaging, HUVEC, MLSMR starter and 10KST1 sets (AID 438;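 active = inhibition above 20% together with a positive visual image hit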;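 note: compound added about 3h40 before a 20 min TNFalpha stimulation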;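 for inhibition: signal is the nuclear over cytoplasmic p65 intensity ratio per well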); details: HUVEC TNFa-induced p65 nuclear translocation; cell count: measured here: nuclei count (cytotoxicity indicator), at 2.08 µM; inhibition: at 2 µM, stronger effect = higher value, 0% TNFa-plus-vehicle, 100% no-TNFa wells
# [2] = endothelial E-selectin expression blockers – imaging, HUVEC, immunofluorescence, MLSMR starter and 10KST1 sets, primary screen (AID 487); details: HUVEC TNFalpha-induced E-selectin immunofluorescence imaging, at 2 µM; inhibition: stronger effect = higher value; nuclei count: measured here: cell number, toxicity;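 for inhibition: signal is fraction of cell area covered by stained E-selectin grains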;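 for nuclei count: 100% = median nuclei count of all wells on the same plate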
# [3] = Primary imaging screen for DUSP6 inhibitors that restore phospho-Erk in transfected HeLa cells, chemical complementation (AID 609;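 active = compounds giving at least 50% inhibition in the cell-based MKP-3 phosphatase rescue imaging test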;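 for inhibition: phospho-Erk level distribution per well compared with pooled transfected vehicle control wells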); details: HeLa MKP-3 transfected, phospho-Erk imaging KS statistic, at 10 µM, cells stimulated with TPA for 15 min
# [4] = molecular target: Dual specificity protein phosphatase 6 (Homo sapiens) (UniProt Q16828); experiment: as above; details: HeLa MKP-3 transfected, phospho-Erk imaging KS statistic; at 10 µM; stronger effect = higher value; cells stimulated with TPA for 15 min
# [5] = molecular target: Voltage-gated potassium channel subunit beta-2 (Rattus norvegicus) (UniProt P62483); experiment: inhibitors of rat Kvbeta2 reductase activity – biochemical, NADPH fluorescence, primary screen (AID 622;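 active = fluorescence slope higher than the sample average by over 3 SD, cut at about -0.22 in these data, passing the limit was not always enough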;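 note: slope of raw intensity against log time taken from 70 to 1610 s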); details: recombinant KvBeta, 4-cyanobenzaldehyde reduction, at 10 µM, stronger effect = higher value
# [6] = molecular target: Voltage-gated potassium channel subunit beta-2 (Rattus norvegicus) (UniProt P62483); experiment: enhancers of rat Kvbeta2 NADPH turnover – biochemical, NADPH fluorescence, primary screen (AID 623;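 active = NADPH fluorescence slope more negative than the mean of all samples by about 3 SD, 99.7% confidence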;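 note: fluorescence intensity change per second fitted from 20 to 320 s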); details: Recombinant KvBeta, NADPH fluorescence decrease slope, 10 min; at 10 µM; stronger effect = lower value
# [7] = molecular target: Alpha-2C adrenergic receptor (Homo sapiens) (UniProt P18825); experiment: compounds altering alpha2C-coupled GIRK flux – cell-based, HEK293 alpha2C/GIRK1/2, thallium flux, primary screen (AID 624;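 active = fluorescence slope after compound addition differing from the mean of all screened samples at 99.7% confidence, in either direction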;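 note: slope of fluorescence ratio to pre-addition baseline per second over 15 to 24 s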); details: thallium flux BTC fluorescence, at 10 µM, actives lie on both sides
# [8] = inhibitors of larval lipid processing in zebrafish, primary screen, whole organism, PED6 fluorescence, gall bladder and intestine (AID 686;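 active = a full or partial loss of lipid-probe fluorescence in the fish gall bladder, intestine or both, judged by eye; inactive = no fluorescence loss, or compound toxic to the fish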;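 note: larvae 5 to 7 days old with five fish per well; signal comes from phospholipase A2 cleavage of quenched PED6 carried via bile; overnight exposure to compound and PED6 before scoring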); details: Zebrafish larvae PED6 lipid processing, fluorescence scoring; screened at 20 µM (by protocol)
# Method in brief: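 Also added: quenched phospholipase substrate PED6, 100 nM final, ingested by larvae; System: zebrafish larvae, 5-7 d; Quantity: 5 larvae per well; Compound: 20 µM single dose; Schedule: overnight compound and PED6 incubation; Read-out: visual per-well fluorescence inhibition score; Measured by: By-eye fluorescence microscopy; Medium: E3.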
# [9] = loss of swimming-algae plug formation – whole organism, Chlamydomonas reinhardtii, WT vs cilia-less mutant, absorbance, 96-well, primary screen (AID 463189;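 active = inhibition at or above 50% relative to wild type and mutant plate controls; inactive = inhibition below 50%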;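 note: 0% = wild type cc124 cells in DMSO and 100% = ciliumless bld1 mutant cells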); details: Chlamydomonas reinhardtii gravitaxis, OD600 absorbance, 2 days; at 10 µM; stronger effect = higher value
# [10] = measured here: cell density z-score
# [11] = measured here: nuclear c-Myc green intensity z-score
# [12] = measured here: nuclear pErk red intensity z-score, stronger effect = higher value
# Sequence of Voltage-gated potassium channel subunit beta-2 (Rattus norvegicus) (P62483 whole entry, looked up): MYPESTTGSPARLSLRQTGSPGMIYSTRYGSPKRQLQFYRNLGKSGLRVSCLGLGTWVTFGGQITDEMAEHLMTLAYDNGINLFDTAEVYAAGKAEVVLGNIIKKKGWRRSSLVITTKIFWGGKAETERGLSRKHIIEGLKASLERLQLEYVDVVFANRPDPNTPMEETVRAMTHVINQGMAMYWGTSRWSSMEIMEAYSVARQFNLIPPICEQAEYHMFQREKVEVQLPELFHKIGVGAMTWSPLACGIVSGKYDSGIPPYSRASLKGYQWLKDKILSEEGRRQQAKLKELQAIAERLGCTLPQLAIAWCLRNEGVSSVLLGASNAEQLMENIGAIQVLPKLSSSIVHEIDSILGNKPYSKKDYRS
# Sequence of Dual specificity protein phosphatase 6 (Homo sapiens) (Q16828 whole entry, looked up): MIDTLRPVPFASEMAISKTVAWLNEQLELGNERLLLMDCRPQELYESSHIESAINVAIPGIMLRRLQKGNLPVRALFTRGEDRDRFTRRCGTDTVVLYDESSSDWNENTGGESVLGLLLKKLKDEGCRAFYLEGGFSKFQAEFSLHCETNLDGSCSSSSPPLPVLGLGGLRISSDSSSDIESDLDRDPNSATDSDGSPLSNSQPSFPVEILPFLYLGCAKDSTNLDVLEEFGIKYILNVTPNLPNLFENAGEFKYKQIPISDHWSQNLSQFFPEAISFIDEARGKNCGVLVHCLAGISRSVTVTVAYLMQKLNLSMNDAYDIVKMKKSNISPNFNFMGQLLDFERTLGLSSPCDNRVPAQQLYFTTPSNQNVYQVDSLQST
# Sequence of Alpha-2C adrenergic receptor (Homo sapiens) (P18825 whole entry, looked up): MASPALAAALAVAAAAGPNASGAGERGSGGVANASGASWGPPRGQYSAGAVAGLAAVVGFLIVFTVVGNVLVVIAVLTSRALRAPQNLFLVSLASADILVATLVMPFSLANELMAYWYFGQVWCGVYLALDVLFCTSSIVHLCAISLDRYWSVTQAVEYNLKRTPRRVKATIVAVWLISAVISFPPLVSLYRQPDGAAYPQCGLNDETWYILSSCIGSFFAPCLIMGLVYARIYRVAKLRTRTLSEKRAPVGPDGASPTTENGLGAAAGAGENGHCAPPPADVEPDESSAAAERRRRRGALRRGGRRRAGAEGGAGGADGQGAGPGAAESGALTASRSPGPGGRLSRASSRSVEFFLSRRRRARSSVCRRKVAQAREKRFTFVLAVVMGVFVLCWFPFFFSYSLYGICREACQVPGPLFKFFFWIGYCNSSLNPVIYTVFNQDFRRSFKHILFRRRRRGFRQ
SMILES,cell count [1],inhibition [1],inhibition [2],nuclei count [2] [%],"z-score [3, 10]","z-score [3, 11]","z-score [3, 12]",inhibition [4],fluorescence slope [5],NADPH fluorescence slope [6],slope [7],outcome [8],inhibition [9]
CC1(C)Cc2nc(NCCCO)c(C#N)cc2CO1,503,-6% (inactive),29.1% (inactive),94.8,-0.759,0.0263,-0.295,-11.9% (inactive),-0.421 (inactive),-0.000243 (inactive),0.00519 (inactive),inactive,5% (inactive)
COc1ccc(CCCNC(=O)CC#N)cc1OC,652,-3.9% (inactive),-14.5% (inactive),185,-0.133,0.521,-0.241,17% (inactive),-0.512 (inactive),-4.5e-05 (inactive),0.00537 (inactive),inactive,10.9% (inactive)
COc1cccc(OC)c1OCC(C)CNCC1CCCO1 (stereo not given),524,-5.6% (inactive),-156% (inactive),123,-1,1.14,1.28,9.39% (inactive),-0.524 (inactive),-5e-05 (inactive),0.00511 (inactive),inactive,11.3% (inactive)
Cc1cccc(N)c1SC1CCCCC1O (stereo not given),420,-5.2% (inactive),-79.6% (inactive),131,0.781,-1.44,-1.09,23.9% (inactive),-0.46 (inactive),-2.2e-05 (inactive),0.00629 (inactive),inactive,15% (inactive)
CC(=O)C1=C(O)C(=O)N(c2cccc(C(=O)O)c2)C1c1ccc(F)cc1 (stereo not given),580,-13% (inactive),-65.7% (inactive),160,-0.487,-0.742,1.35,-6.06% (inactive),-0.509 (inactive),-3.9e-05 (inactive),0.00665 (inactive),inactive,-5.48% (inactive)
COc1ccc(C(=O)N/C(N)=N/c2nc3ccccc3o2)cc1,557,-12.2% (inactive),-140% (inactive),137,0.0574,0.314,0.889,-3.97% (inactive),-0.499 (inactive),-3.2e-05 (inactive),0.0048 (inactive),inactive,14.5% (inactive)
CN1CCN(c2ncnc3c2[nH]c2ccc(F)cc23)CC1,330,-15.6% (inactive),-17.5% (inactive),64.2,-0.484,0.264,-0.525,-8.76% (inactive),-0.382 (inactive),-8e-05 (inactive),0.00525 (inactive),inactive,32.3% (inactive)
Cc1ccc(NC(=O)CSC2=C(C#N)C(c3ccco3)C3=C(CCCC3=O)N2)cc1 (stereo not given),382,1.6% (inactive),-118% (inactive),144,1.1,-0.193,-0.0699,-0.584% (inactive),-0.438 (inactive),-5.7e-07 (inactive),0.00635 (inactive),inactive,32.7% (inactive)
CSC1=C(C#N)C(c2ccc(C)s2)CC(=O)N1 (stereo not given),411,-0.1% (inactive),13.9% (inactive),63.5,0.0106,2.55,-0.606,13.2% (inactive),-0.511 (inactive),-5e-05 (inactive),0.00472 (inactive),inactive,24% (inactive)
COc1ccc(-c2nnc3sc(-c4ccccc4OC)nn23)cc1,615,-8.4% (inactive),-30.4% (inactive),153,0.537,-0.23,-1.1,-11.5% (inactive),-0.413 (inactive),-4.4e-05 (inactive),0.00877 (inactive),inactive,12.7% (inactive)
COc1ccc(CN2CCC(=O)NC2=O)cc1,670,-14.7% (inactive),-450% (inactive),162,0.756,-1.36,0.0301,9.39% (inactive),-0.502 (inactive),-3.7e-05 (inactive),0.00539 (inactive),inactive,2.33% (inactive)
CCCCCCC(=O)N1CCN(c2cc3c(cc2F)c(=O)c(C(=O)O)cn3CC)CC1,402,6% (inactive),-166% (inactive),224,-1.36,0.0882,0.161,6.04% (inactive),-0.0683 (inactive),-1.7e-05 (inactive),0.0054 (inactive),inactive,4.18% (inactive)
CC1(C)Cc2c(C#N)c(NCC3CCCO3)nc(-c3ccco3)c2CO1 (stereo not given),508,-1.3% (inactive),-83% (inactive),123,-1.04,1.4,-1.27,11.9% (inactive),-0.337 (inactive),1e-05 (inactive),0.00551 (inactive),inactive,1.27% (inactive)
CCCC(=O)Nc1sc2c(c1C#N)CCCC2,385,7.8% (inactive),-83.9% (inactive),110,-0.165,0.756,-2.32,3.56% (inactive),-0.445 (inactive),-0.000372 (inactive),0.00647 (inactive),inactive,-10.7% (inactive)
COc1ccc(C(=O)CSC2=C(C#N)C3(CCCCC3)C(C#N)=C(N)N2)cc1,705,-13.2% (inactive),-25.4% (inactive),192,-0.688,1.18,0.232,2.71% (inactive),-0.393 (inactive),-3.2e-05 (inactive),0.00422 (inactive),inactive,-3.04% (inactive)
C=CCOn1c(=O)c(-c2cc3ccccc3o2)[n+]([O-])c2ccccc21,536,-1.4% (inactive),-41.6% (inactive),144,-0.342,0.414,-0.0488,-8.76% (inactive),-0.123 (inactive),1.7e-05 (inactive),0.00548 (inactive),inactive,18.3% (inactive)
COC(=O)CN(c1nc(C)cc(OC)n1)S(=O)(=O)c1ccccc1,568,-3.9% (inactive),-82.4% (inactive),122,-1.67,0.823,-0.13,3.56% (inactive),-0.391 (inactive),-2.2e-05 (inactive),0.00529 (inactive),inactive,-16.2% (inactive)
CC1(C)Cc2c(sc3c4nnnn4c4nnnn4c23)CO1,634,-12.5% (inactive),-30.9% (inactive),164,0.452,0.0526,0.417,20.8% (inactive),-0.493 (inactive),-9.6e-05 (inactive),0.0051 (inactive),inactive,27.1% (inactive)
COc1ccc2c(c1)nc(N)n2Cc1ccccc1,570,-4.4% (inactive),15% (inactive),168,2.35,-1.31,1.13,15.8% (inactive),-0.388 (inactive),-2.5e-05 (inactive),0.004 (inactive),inactive,12.8% (inactive)
CC(=O)Nn1cnc2c(c1=O)C1(CCCC1)Cc1ccccc1-2,520,-1.9% (inactive),29.6% (inactive),113,-0.985,1.83,1.16,-2.69% (inactive),-0.382 (inactive),-2e-06 (inactive),0.0042 (inactive),inactive,43% (inactive)
CCN1CCN(c2nc3c(C)cccn3c(=O)c2/C=C(\C#N)S(=O)(=O)c2ccc(C)cc2)CC1,519,-0.8% (inactive),-173% (inactive),118,0.354,-1.44,0.701,1.6e-07% (inactive),-0.51 (inactive),-6.4e-05 (inactive),0.00274 (inactive),inactive,14.6% (inactive)
CCOc1cc2nc(-c3ccc(OC)c(OC)c3)nc(N3CCOCC3)c2cc1OC,497,-26.2% (inactive),-85% (inactive),151,-0.0989,-1.76,-2.63,20.9% (inactive),-0.455 (inactive),-1.4e-05 (inactive),0.00555 (inactive),inactive; toxic,84.6% (active)
O=C(CN1C(=O)c2ccccc2S1(=O)=O)c1ccccc1,567,-7.2% (inactive),39.2% (inactive),193,0.246,1.04,-0.287,7.73% (inactive),-0.511 (inactive),-9e-05 (inactive),0.005 (inactive),inactive,-6.59% (inactive)
CCCOC(=O)CSC1=C(C#N)C(c2ccccc2OCC)C(C#N)C(=O)N1 (stereo not given),487,-1.9% (inactive),-37.3% (inactive),101,0.769,-0.531,1.5,7.48% (inactive),-0.499 (inactive),-0.000121 (inactive),0.00584 (inactive),inactive,-14.4% (inactive)
COc1ccc(C2C(C#N)=C(N)Oc3n[nH]c(C)c32)cc1CSc1ccccn1 (stereo not given),648,-1.9% (inactive),9.1% (inactive),168,-0.678,1.17,-0.733,-5.62% (inactive),-0.412 (inactive),-3.1e-05 (inactive),0.00563 (inactive),inactive,-9.39% (inactive)
